# In ChEMBL document CHEMBL1121475, “Inhibitors of indoleethylamine N-methyltransferase. Derivatives of 3-methyl-2-thiazolidinimine. In vitro, in vivo, and metabolic studies” (J Med Chem, 1980):
# Experiments:
# Oryctolagus cuniculus [1] = experiment: 100 mg/kg of [14C]- radiolabeled compound was orally (gavage) injected in rabbit kidney, and radioactivity content in feces was estimated; type: ADME, organism-based; conditions: in vivo, po
# How it was run: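 Rabbit given 100 mg/kg [14C]-labelled drug by gavage, 204.6 dpm/μg, in water/0.1 N HCl at 6.66 mg/mL. Rabbit 1 was killed at 2 h and liver, lung, kidney and blood taken; tissue values are μg equivalents/g and tissue:plasma ratio. Rabbit 3 was kept for urine (0-24, 24-48, 48-72 h) and feces (0-48 h), expressed as % of dose.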
# Oryctolagus cuniculus [2] = experiment: Radioactivity measurements were performed following oral administration of the 100 mg/kg in rabbit 5 after 2 hr brain; type: ADME, organism-based; parameters: dose 100 mg/kg, route oral; conditions: in vivo
# How it was run: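 Male rabbits (900-1060 g) received [14C]-labelled parent amide, 100 mg/kg (251.7 dpm/μg, pH about 4.5), by gavage. At 2 or 6 h they were killed by air injection into the ear vein. Blood was drawn by cardiac puncture; brain and lung were homogenized in water (1 g = 10 mL). Radioactivity is expressed as μg equivalents of parent per g or mL.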
# [3] = target: Indolethylamine N-methyltransferase (Homo sapiens) (UniProt O95050); experiment: In vitro evaluation of Indoleethylamine-N-methyltransferase in human lung preparations for ability to inhibit conversion of N-methyltryptamine (NMT) to N,N-dimethyltryptamine (DMT) at dose 25 ug/mL; type: tissue-based
# How it was run: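 Human lung INMT was taken from the 50000g supernatant, cut with 40-60% ammonium sulfate, dialysed and purified on Sephadex G-150. The reaction contained 0.007 M N-methyltryptamine stock, S-[methyl-14C]adenosylmethionine and potassium phosphate, pH 7.9, in 0.105 mL, run 90 min at 37 °C. It was stopped with borate at pH 10. [14C]DMT was extracted into isoamyl alcohol and counted by scintillation.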
# Oryctolagus cuniculus [4] = experiment: 200 mg/kg of [14C]- radiolabeled compound was orally administered in rabbit4, and radioactivity content in urine was estimated at total hours; conditions: rabbit, in vivo, po
# Chain of Indolethylamine N-methyltransferase (Homo sapiens) (O95050 whole entry): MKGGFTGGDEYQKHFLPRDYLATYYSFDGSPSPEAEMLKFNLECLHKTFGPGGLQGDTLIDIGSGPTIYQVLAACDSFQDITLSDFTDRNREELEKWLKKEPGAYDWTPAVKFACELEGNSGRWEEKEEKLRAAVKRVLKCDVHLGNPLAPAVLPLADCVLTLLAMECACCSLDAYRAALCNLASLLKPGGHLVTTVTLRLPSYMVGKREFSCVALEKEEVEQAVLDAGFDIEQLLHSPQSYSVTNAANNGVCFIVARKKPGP
structure (smiles),measurement,setting,value
CN1CCS/C1=N\C(=O)CCC(=O)/N=C1/SCCN1C,Tissue concentration,Oryctolagus cuniculus [1],211 µg/g
same,Radioactivity level,Oryctolagus cuniculus [2],17.8 µg/g
same,inhibition,[3],12%
same,Administered dose,Oryctolagus cuniculus [4],88%
